Here are results for seven compounds from ChEMBL document CHEMBL3860087, “New Broad-Spectrum Antibacterial Amphiphilic Aminoglycosides Active against Resistant Bacteria: From Neamine Derivatives to Smaller Neosamine Analogues” (J Med Chem, 2016).

The test system of data set [1] is Pseudomonas aeruginosa. Put plainly: Ratio of MIC for Pseudomonas aeruginosa ATCC 27853 after 4 serial passages to MIC for Pseudomonas aeruginosa ATCC 27853 prior to serial passages. The data set is classed as functional.
The species named for data set [2] is Mus musculus. Description: (§1) Cytotoxicity against mouse J774 cells assessed as cell viability at 10 uM after 24 hrs by MTT assay relative to control. The data set is classed as toxicity, cell-based. To be noted: j774, 24 h, 10 µM. In a few lines:
(§2)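 Murine J774 macrophages exposed 24 h to 10 or 30 μM compound, then 1 h with 0.2 mg/mL MTT; reaction stopped with DMSO, OD read at 570 nm as metabolic-activity viability. Number of independent experiments given per value.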
In general terms: Tetrazolium dyes change colour on reduction, which living cells bring about.

For data set [3], the species on record is Mus musculus. Put plainly: (§3) Cytotoxicity against mouse J774 cells assessed as cell viability at 30 uM after 24 hrs by MTT assay relative to control. The data set is classed as toxicity, cell-based. As to conditions: j774, 24 h, 30 µM. The procedure, abridged:
as §2

Data set [4] has as its system Klebsiella pneumoniae. Put plainly: Antibacterial activity against Klebsiella pneumoniae ATCC 700603 by microdilution method. The data set is classed as functional. The procedure, abridged: (§4)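 Strains grown overnight at 37 °C on trypticase soy agar; MIC by broth microdilution from fresh culture in cation-adjusted Mueller–Hinton broth, starting inoculum 10^6 cells, following CLSI recommendations.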
(In general: Broth dilution looks for growth in wells or tubes with falling amounts of substance.)

Data set [5] has as its system Staphylococcus aureus. Put plainly: Antibacterial activity against NorA expressing Staphylococcus aureus 1 by microdilution method.
Data set [6] relates to Pseudomonas aeruginosa. Put plainly: Antibacterial activity against MexXY expressing Pseudomonas aeruginosa PA22 by microdilution method. The data set is classed as functional. The procedure, abridged:
as §4

The test system of data set [7] is Pseudomonas aeruginosa. Put plainly: Induction of inner membrane permeabilization of Pseudomonas aeruginosa ATCC 27853 at 5 uM after 15 mins by propidium iodide staining-based fluorescence assay relative to control. The data set is classed as functional. The procedure, abridged:
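P. aeruginosa ATCC 27853 from TSA colony, overnight in MHB-CA at 37 °C with shaking, diluted 100-fold and grown 4 h to mid-log (OD620 ~0.4–0.5). Suspension (OD600 0.05) with PI (3 mM stock diluted 10^3-fold) plus compound in HEPES (1–10 μM final). Fluorescence ex 540/em 610 nm at 25 °C after 15 min; normalized to CTAB 150 μM (100%) and imipenem (0%).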

Data set [8] relates to Acinetobacter lwoffii. Put plainly: Antibacterial activity against Acinetobacter lwoffii ATCC 17925 by microdilution method. The data set is classed as functional. In a few lines: as §4
Data set [9] deals with Escherichia coli. Put plainly: microbe, parasite or virus in culture. As to conditions: ATCC 25922.
The test system of data set [10] is Pseudomonas aeruginosa. Put plainly: Antibacterial activity against Pseudomonas aeruginosa ATCC 27853 by microdilution method. The data set is classed as functional. The procedure, abridged:
as §4

Data set [11] relates to Escherichia coli. Description: Antibacterial activity against AAC6'-IB expressing Escherichia coli PAZ505H8101 by microdilution method. The data set is classed as functional. The procedure, abridged: as §4
Data set [12] concerns Escherichia coli. Description: Antibacterial activity against ANT2''-IA expressing Escherichia coli L8058.1 by microdilution method. The data set is classed as functional. In a few lines: as §4
For data set [13], the system named is Staphylococcus aureus. Description: Antibacterial activity against Staphylococcus aureus ATCC 25923 by microdilution method. The data set is classed as functional. The procedure, abridged:
(§5)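 Broth microdilution per CLSI in cation-adjusted Mueller–Hinton broth. Strains were grown overnight at 37 °C on trypticase soy agar, and a fresh culture was used. Starting inoculum was 10^6 cells.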

Data set [14] in a line: as §1. The data set is classed as toxicity, cell-based. To be noted: J774 cells, read-out: Activity. In a few lines:
as §2

The subject of data set [15] is Staphylococcus aureus. Put plainly: Antibacterial activity against healthcare-acquired methicillin-resistant Staphylococcus aureus ATCC 33592 by microdilution method. The data set is classed as functional. In a few lines: as §5
In data set [16] the test system is Pseudomonas aeruginosa. Description: Antibacterial activity against AAC6'-2A expressing Pseudomonas aeruginosa F03 by microdilution method. The data set is classed as functional. The procedure, abridged: as §4
The nature of data set [17]: as §3. As to conditions: J774 cells, read-out: Activity. The data set is classed as toxicity, cell-based. The procedure, abridged:
as §2

The subject of data set [18] is Pseudomonas aeruginosa. Description: Antibacterial activity against triABC deficient Pseudomonas aeruginosa PA406 by microdilution method. The data set is classed as functional. In a few lines: as §4
Data set [19] concerns Acinetobacter lwoffii. Put plainly: Antibacterial activity against APH3'-VIA expressing Acinetobacter lwoffii AI.88-483 by microdilution method. The data set is classed as functional. In a few lines:
as §4

Data set [20] relates to Pseudomonas aeruginosa. Put plainly: Induction of inner membrane permeabilization of Pseudomonas aeruginosa ATCC 27853 at 150 uM after 15 mins by propidium iodide staining-based fluorescence assay relative to control. The data set is classed as functional.

Values after ≈ are worked out from the molar mass of the structure shown.

Take `O=C(O)c1cn(C2CC2)c2cc(N3CCNCC3)c(F)cc2c1=O` [CIPROFLOXACIN]: the Ratio in [1] is recorded as 15.
For GENTAMICIN, the Activity worked out at 88.2% in [2] and 74.2% in data set [3].
As for `CCCCCCCCCO[C@@H]1[C@@H](N)[C@@H](OCC(O)CNCCCN)O[C@H](CN)[C@H]1OCCCCCCCCC` (mixture of isomers), the MIC in [4] stood at 32 µg/mL; in data set [5] it was 2 µg/mL; in data set [6], 8 µg/mL; in data set [8] it was 2 µg/mL; in [9], 8 µg/mL; in [10] it was 8 µg/mL. Further, the MIC came out at 4 µg/mL in [11]; 8 µg/mL in [12]; 2 µg/mL in data set [13]; 2 µg/mL in [15]; 8 µg/mL in [16]; 4 µg/mL in data set [18]. In [19], this compound returned an MIC of 8 µg/mL. This compound also gave an Activity in [7] of 25%. In [14], the viability at 24 h, 10 µM stood at 101%. Besides, the viability at 24 h, 30 µM in [17] worked out at 71.6%.
As for `C=CCO[C@H]1O[C@H](CN)[C@@H](OCc2ccc3ccccc3c2)[C@H](OCc2ccc3ccccc3c2)[C@H]1N`, the MIC is greater than 128 µg/mL in data set [4]; 8 µg/mL (≈ 16 µM) in data set [5]; greater than 128 µg/mL in data set [6]; 8 µg/mL (≈ 16 µM) in [8]; 64 µg/mL (≈ 128 µM) in data set [9]; greater than 128 µg/mL in [10]. The MIC was 64 µg/mL (≈ 128 µM) in [11]; 128 µg/mL (≈ 257 µM) in data set [12]; 8 µg/mL (≈ 16 µM) in data set [13]; 8 µg/mL (≈ 16 µM) in data set [15]; greater than 128 µg/mL in data set [16]; 32 µg/mL (≈ 64.2 µM) in data set [18]. The compound further registered an MIC in data set [19] of 64 µg/mL (≈ 128 µM). For the same compound, the viability at 24 h, 10 µM in data set [14] worked out at 86.9%. For the same compound, in data set [17], the viability at 24 h, 30 µM was 28.3%.
For the compound `C=CCO[C@H]1O[C@H](CN)[C@@H](OCCCc2ccc3ccccc3c2)[C@H](OCCCc2ccc3ccccc3c2)[C@H]1N`, the MIC is 128 µg/mL (≈ 231 µM) in [4]; 4 µg/mL (≈ 7.21 µM) in data set [5]; greater than 128 µg/mL in data set [6]; 4 to 8 µg/mL (≈ 7.21 to 14.4 µM) in [8]; 32 to 64 µg/mL (≈ 57.7 to 115 µM) in [9]; 128 µg/mL (≈ 231 µM) in data set [10]. Besides, the MIC is 64 µg/mL (≈ 115 µM) in data set [11]; 64 µg/mL (≈ 115 µM) in data set [12]; 4 to 8 µg/mL (≈ 7.21 to 14.4 µM) in data set [13]; 4 to 8 µg/mL (≈ 7.21 to 14.4 µM) in data set [15]; greater than 128 µg/mL in data set [16]; 32 µg/mL (≈ 57.7 µM) in data set [18]. The compound also had an MIC in data set [19] of 64 µg/mL (≈ 115 µM). Moreover, in [14], the viability at 24 h, 10 µM was 105%. Moreover, the viability at 24 h, 30 µM in data set [17] turned out to be 7%.
As for Hexadecyltrimethylammonium bromide, the Activity in [20] worked out at 100%.
In the case of `CCCCCCCCCO[C@@H]1[C@@H](N)[C@@H](OCC(O)CNCCCO)O[C@H](CN)[C@H]1OCCCCCCCCC` (mixture of isomers), the MIC in [4] is 8 to 16 µg/mL; in [5], 1 to 2 µg/mL; in data set [6], 8 µg/mL; in data set [8] it was 1 µg/mL; in data set [9], 4 to 8 µg/mL; in [10], 8 µg/mL. Moreover, the MIC in data set [11] was 4 µg/mL; in data set [12] it was 4 µg/mL; in [13], 2 µg/mL; in [15], 1 to 2 µg/mL; in data set [16] it was 8 µg/mL; in [18], 8 µg/mL. In data set [19], this compound returned an MIC of 8 µg/mL. In addition, the viability at 24 h, 10 µM in data set [14] stood at 89.9%. Also, the viability at 24 h, 30 µM in [17] is 13.7%.
